Measured values reported in ChEMBL document CHEMBL1681713, “Lead detoxification activities and ADMET hepatotoxicities of a class of novel 5-(1-carbonyl-L-amino-acid)-2,2-dimethyl-[1,3]dithiolane-4-carboxylic acids” (Bioorg Med Chem Lett, 2011).

How the values were obtained:
Liver [1] = experiment: Toxicity in mouse assessed as effect on zinc level in liver per gram of organ at 0.4 mmol/kg, ip qd for 5 days; type: organism-based; details: in vivo, 120 h
[2] = Detoxification activity against lead-induced toxicity in mouse assessed as reduction lead level in urine at 0.4 mmol/kg, ip qd for 5 days measured 24 hrs last post dose by synchrotron X-ray fluorescence analysis; type: functional
Outline: (§1)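 Lead-loaded mice were given normal saline vehicle, DL-penicillamine or NaDMS (positive controls), or test agent, each at 0.4 mmol/kg; n = 12 per group. Lead was measured in feces and urine and reported as mean ± SD µg Pb/g excrement against the NS group.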

Brain [3] = experiment: Detoxification activity against lead-induced toxicity in mouse assessed as reduction lead level in brain per gram of organ at 0.4 mmol/kg, ip qd for 5 days measured 24 hrs last post dose by synchrotron X-ray fluorescence analysis; type: functional
Outline: (§2)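 Lead-loaded mice were given normal saline vehicle (negative control) or test agent at 0.2, 0.4 or 0.6 mmol/kg. Lead was measured in liver, kidney, left femur and brain and reported as mean ± SD µg Pb/g organ against the NS group.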

Brain [4] = experiment: Toxicity in mouse assessed as effect on manganese level in brain per gram of organ at 0.4 mmol/kg, ip qd for 5 days; type: organism-based; details: in vivo, 120 h
[5] = Detoxification activity against lead-induced toxicity in mouse assessed as reduction lead level in feces at 0.4 mmol/kg, ip qd for 5 days measured 24 hrs last post dose by synchrotron X-ray fluorescence analysis; type: functional; outline: as §1
Kidney [6] = experiment: Detoxification activity against lead-induced toxicity in mouse assessed as reduction lead level in kidney per gram of organ at 0.4 mmol/kg, ip qd for 5 days measured 24 hrs last post dose by synchrotron X-ray fluorescence analysis; type: functional; outline: as §2
Brain [7] = experiment: Toxicity in mouse assessed as effect on copper level in brain per gram of organ at 0.4 mmol/kg, ip qd for 5 days; type: organism-based; details: in vivo, 120 h
Kidney [8] = experiment: Toxicity in mouse assessed as effect on copper level in kidney per gram of organ at 0.4 mmol/kg, ip qd for 5 days; type: organism-based; details: in vivo, 120 h
Liver [9] = experiment: Toxicity in mouse assessed as effect on iron level in liver per gram of organ at 0.4 mmol/kg, ip qd for 5 days; type: organism-based; details: in vivo, 120 h
Caco-2 = experiment: Efflux ratio of permeability […] in human Caco2 cells at 4 mM up to 120 mins by HPLC analysis; type: ADME, cell-based; details: caco-2, 2 h, 4000 µM
Outline: (§3)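 Permeability measured across Caco-2 cell monolayers.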

Brain [10] = experiment: Toxicity in mouse assessed as effect on zinc level in brain per gram of organ at 0.4 mmol/kg, ip qd for 5 days; type: organism-based; details: in vivo, 120 h
Brain [11] = experiment: Toxicity in mouse assessed as effect on calcium level in brain per gram of organ at 0.4 mmol/kg, ip qd for 5 days; type: organism-based; details: in vivo, 120 h
Kidney [12] = experiment: Toxicity in mouse assessed as effect on manganese level in kidney per gram of organ at 0.4 mmol/kg, ip qd for 5 days; type: organism-based; details: in vivo, 120 h
[13] = Apparent permeability from apical to basolateral side of human Caco2 cells at 4 mM up to 120 mins by HPLC analysis; type: ADME, cell-based; details: Caco-2; outline: as §3
Femur = experiment: Detoxification activity against lead-induced toxicity in mouse assessed as reduction lead level in femurs per gram of organ at 0.4 mmol/kg, ip qd for 5 days measured 24 hrs last post dose by synchrotron X-ray fluorescence analysis; type: functional; outline: as §2
Brain [14] = experiment: Toxicity in mouse assessed as effect on iron level in brain per gram of organ at 0.4 mmol/kg, ip qd for 5 days; type: organism-based; details: in vivo, 120 h
Kidney [15] = experiment: Toxicity in mouse assessed as effect on zinc level in kidney per gram of organ at 0.4 mmol/kg, ip qd for 5 days; type: organism-based; details: in vivo, 120 h
Kidney [16] = experiment: Toxicity in mouse assessed as effect on calcium level in kidney per gram of organ at 0.4 mmol/kg, ip qd for 5 days; type: organism-based; details: in vivo, 120 h
Liver [17] = experiment: Toxicity in mouse assessed as effect on manganese level in liver per gram of organ at 0.4 mmol/kg, ip qd for 5 days; type: organism-based; details: in vivo, 120 h
Liver [18] = experiment: Toxicity in mouse assessed as effect on copper level in liver per gram of organ at 0.4 mmol/kg, ip qd for 5 days; type: organism-based; details: in vivo, 120 h
[19] = Apparent permeability from basolateral to apical side of human Caco2 cells at 4 mM up to 120 mins by HPLC analysis; type: ADME, cell-based; details: Caco-2; outline: as §3
Mus musculus = experiment: Toxicity in mouse assessed as change in bodyweight at 0.4 mmol/kg, ip qd for 5 days; type: organism-based; details: in vivo, 120 h
Outline: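 Lead-loaded mice were given normal saline vehicle or test agent at 0.4 mmol/kg. Body weights were recorded and compared with the NS group to assess growth.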

Liver [20] = experiment: Detoxification activity against lead-induced toxicity in mouse assessed as reduction lead level in liver per gram of organ at 0.4 mmol/kg, ip qd for 5 days measured 24 hrs last post dose by synchrotron X-ray fluorescence analysis; type: functional; outline: as §2
Liver [21] = experiment: Toxicity in mouse assessed as effect on calcium level in liver per gram of organ at 0.4 mmol/kg, ip qd for 5 days; type: organism-based; details: in vivo, 120 h
Kidney [22] = experiment: Toxicity in mouse assessed as effect on iron level in kidney per gram of organ at 0.4 mmol/kg, ip qd for 5 days; type: organism-based; details: in vivo, 120 h

Ratio (Caco-2)	Papp A→B at 2 h, 4000 µM [13]	SMILES	Activity (Liver [1])	Activity [2]	Activity (Brain [3])	Activity (Brain [4])	Activity [5]	Activity (Kidney [6])	Activity (Brain [7])	Activity (Kidney [8])	Activity (Liver [9])	Activity (Brain [10])	Activity (Brain [11])	Activity (Kidney [12])	Activity (Femur)	Activity (Brain [14])	Activity (Kidney [15])	Activity (Kidney [16])	Activity (Liver [17])	Activity (Liver [18])	other results
3.11	15.7 ×10⁻⁶ cm/s	CSCC[C@H](NC(=O)C1SC(C)(C)SC1C(=O)O)C(=O)O (stereo not given in full)	36.78 µg/g	2.26 µg/g	0.91 µg/g	0.73 µg/g	4.35 µg/g	6.36 µg/g	2.41 µg/g	3.65 µg/g	153.33 µg/g	33.66 µg/g	70.51 µg/g	1.37 µg/g	13.71 µg/g	56.6 µg/g	27.79 µg/g	77.39 µg/g	1.39 µg/g	3.59 µg/g	Papp B→A at 2 h, 4000 µM [19]: 5.05 ×10⁻⁶ cm/s; Activity (Mus musculus): 30 g; Activity (Liver [20]): 3.51 µg/g; Activity (Liver [21]): 59.64 µg/g; Activity (Kidney [22]): 93.88 µg/g
3.23	16.6 ×10⁻⁶ cm/s	CC1(C)SC(C(=O)O)C(C(=O)N[C@@H](CC(N)=O)C(=O)O)S1 (stereo not given in full)	37.92 µg/g	2.12 µg/g	0.58 µg/g	0.69 µg/g	4.71 µg/g	7.06 µg/g	2.58 µg/g	3.72 µg/g	153.07 µg/g	34.95 µg/g	71.3 µg/g	1.42 µg/g	16.62 µg/g	57.5 µg/g	28.13 µg/g	76.36 µg/g	1.38 µg/g	3.74 µg/g	Papp B→A at 2 h, 4000 µM [19]: 5.15 ×10⁻⁶ cm/s; Activity (Mus musculus): 31.3 g; Activity (Liver [20]): 3.99 µg/g; Activity (Liver [21]): 60.41 µg/g; Activity (Kidney [22]): 94.84 µg/g
2.91	13.7 ×10⁻⁶ cm/s	CC1(C)SC(C(=O)O)C(C(=O)O)S1 (stereo not given)	36.66 µg/g	1.93 µg/g	1.42 µg/g	0.7 µg/g	4.57 µg/g	7.12 µg/g	2.42 µg/g	3.4 µg/g	152.9 µg/g	34.54 µg/g	71.33 µg/g	1.3 µg/g	15.47 µg/g	56.6 µg/g	28 µg/g	75.94 µg/g	1.36 µg/g	3.61 µg/g	Papp B→A at 2 h, 4000 µM [19]: 4.68 ×10⁻⁶ cm/s; Activity (Mus musculus): 29 g; Activity (Liver [20]): 4.02 µg/g; Activity (Liver [21]): 58.87 µg/g; Activity (Kidney [22]): 95.1 µg/g
2.9	14.2 ×10⁻⁶ cm/s	CC[C@H](C)[C@H](NC(=O)C1SC(C)(C)SC1C(=O)O)C(=O)O (stereo not given in full)	36.79 µg/g	2.42 µg/g	1.42 µg/g	0.75 µg/g	4.1 µg/g	6.49 µg/g	2.48 µg/g	3.54 µg/g	152.94 µg/g	33 µg/g	69 µg/g	1.44 µg/g	14.32 µg/g	56.49 µg/g	27.41 µg/g	75.99 µg/g	1.34 µg/g	3.73 µg/g	Papp B→A at 2 h, 4000 µM [19]: 4.91 ×10⁻⁶ cm/s; Activity (Mus musculus): 30.6 g; Activity (Liver [20]): 5 µg/g; Activity (Liver [21]): 59.96 µg/g; Activity (Kidney [22]): 92.98 µg/g
